What follows are compounds tested against T1, Cannabinoid receptor 2 (Homo sapiens, UniProt P34972) (assay: Displacement of [3H]CP-55940 from human recombinant CB2 receptor expressed in HEK293 cells). Conditions: read-out: Ki.
Format: cell-based

T1 sequence (P34972 whole entry): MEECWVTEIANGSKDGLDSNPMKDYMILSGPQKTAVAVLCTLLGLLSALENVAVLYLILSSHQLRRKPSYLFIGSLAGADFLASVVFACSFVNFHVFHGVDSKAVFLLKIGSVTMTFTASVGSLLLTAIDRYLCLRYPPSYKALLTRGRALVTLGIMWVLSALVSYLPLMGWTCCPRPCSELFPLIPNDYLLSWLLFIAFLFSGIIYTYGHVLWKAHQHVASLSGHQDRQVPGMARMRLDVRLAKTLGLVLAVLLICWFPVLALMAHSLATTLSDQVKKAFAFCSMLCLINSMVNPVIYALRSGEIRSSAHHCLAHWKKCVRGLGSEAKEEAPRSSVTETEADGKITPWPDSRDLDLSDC

Structure (SMILES) | Ki
CC1(C)C(C(=O)c2cn(CCN3CCOC3=O)c3ccccc23)C1(C)C | 0.18 nM
CC1(C)C(C(=O)c2cn(CCCCO)c3ccccc23)C1(C)C | 2.2 nM
CC1(C)C(C(=O)c2cn(CCN3CCOCC3)c3ccccc23)C1(C)C | 4.6 nM
CC1(C)C(C(=O)c2cn(CCc3ccncc3)c3ccccc23)C1(C)C | 31 nM
CSCCCCn1cc(C(=O)C2C(C)(C)C2(C)C)c2ccccc21 | 0.4 nM
CCCn1cc(C(=O)C2C(C)(C)C2(C)C)c2ccccc21 | 9.2 nM
CC1(C)C(C(=O)c2cn(Cc3cccnc3)c3ccccc23)C1(C)C | 30 nM
CC1(C)C(C(=O)c2cn(CCc3cccs3)c3ccccc23)C1(C)C | 2.8 nM
CN(C)CCn1cc(C(=O)C2C(C)(C)C2(C)C)c2ccccc21 | 1.9 nM
CC1(C)C(C(=O)c2cn(CCN3CCCCCC3)c3ccccc23)C1(C)C | 26 nM
COC(=O)CCn1cc(C(=O)C2C(C)(C)C2(C)C)c2ccccc21 | 2.9 nM
CC1(C)C(C(=O)c2cn(CCc3ccccn3)c3ccccc23)C1(C)C | 68 nM
CC1(C)C(C(=O)c2cn(CCc3nsc(Cl)n3)c3ccccc23)C1(C)C | 8.3 nM
CC1(C)C(C(=O)c2cn(CCN3CCCC3)c3ccccc23)C1(C)C | 5.8 nM

Each compound was assayed against T2, Cannabinoid receptor 1 (Homo sapiens, UniProt P21554) (assay: Displacement of [3H]CP-55940 from human recombinant CB1 receptor expressed in CHO cells). Conditions: read-out: Ki.
T2 sequence (P21554 whole entry): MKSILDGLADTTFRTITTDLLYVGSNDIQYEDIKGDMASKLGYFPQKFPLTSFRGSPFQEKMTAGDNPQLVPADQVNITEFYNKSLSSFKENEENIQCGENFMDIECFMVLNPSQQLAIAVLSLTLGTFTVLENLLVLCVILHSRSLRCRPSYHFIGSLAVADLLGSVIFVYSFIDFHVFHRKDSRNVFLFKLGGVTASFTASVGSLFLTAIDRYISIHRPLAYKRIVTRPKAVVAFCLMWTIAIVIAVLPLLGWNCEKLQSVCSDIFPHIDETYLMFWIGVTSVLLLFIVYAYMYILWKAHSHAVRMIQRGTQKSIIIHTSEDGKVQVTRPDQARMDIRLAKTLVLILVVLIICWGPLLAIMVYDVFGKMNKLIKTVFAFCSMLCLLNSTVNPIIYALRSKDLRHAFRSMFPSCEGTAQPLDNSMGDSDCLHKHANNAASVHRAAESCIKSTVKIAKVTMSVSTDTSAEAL
Format: cell-based

Structure (SMILES) | Ki
CC1(C)C(C(=O)c2cn(CCN3CCOC3=O)c3ccccc23)C1(C)C | 350 nM
CC1(C)C(C(=O)c2cn(CCCCO)c3ccccc23)C1(C)C | > 5600 nM
CC1(C)C(C(=O)c2cn(CCc3ccncc3)c3ccccc23)C1(C)C | 2200 nM
CSCCCCn1cc(C(=O)C2C(C)(C)C2(C)C)c2ccccc21 | 39 nM
CCCn1cc(C(=O)C2C(C)(C)C2(C)C)c2ccccc21 | 4300 nM
CC1(C)C(C(=O)c2cn(Cc3cccnc3)c3ccccc23)C1(C)C | 2030 nM
CC1(C)C(C(=O)c2cn(CCc3cccs3)c3ccccc23)C1(C)C | 700 nM
CN(C)CCn1cc(C(=O)C2C(C)(C)C2(C)C)c2ccccc21 | > 10000 nM
CC1(C)C(C(=O)c2cn(CCN3CCCCCC3)c3ccccc23)C1(C)C | 790 nM
COC(=O)CCn1cc(C(=O)C2C(C)(C)C2(C)C)c2ccccc21 | 1830 nM
CC1(C)C(C(=O)c2cn(CCc3ccccn3)c3ccccc23)C1(C)C | 1900 nM
CC1(C)C(C(=O)c2cn(CCc3nsc(Cl)n3)c3ccccc23)C1(C)C | 4200 nM
CC1(C)C(C(=O)c2cn(CCN3CCCC3)c3ccccc23)C1(C)C | > 10000 nM

Same assay, conditions: read-out: pKi (converted)

Structure (SMILES) | Ki
CC1(C)C(C(=O)c2cn(CCCCO)c3ccccc23)C1(C)C | > 5620 nM

Species on record: Homo sapiens
Experiment: Selectivity ratio of Ki for human recombinant CB1 receptor to Ki for human recombinant CB2 receptor
Conditions: not given
In short: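 Membranes were from HEK cells stably expressing human CB2 and CHO cells stably expressing human CB1. Competition was run against 0.5 nM [3H]CP-55,940 in 50 mM Tris-HCl pH 7.4, 2.5 mM EDTA, 5 mM MgCl2, 0.05% fatty-acid-free BSA, for 90 min at 30 °C, then filtered. Nonspecific binding was set with 10 μM unlabeled CP-55,940. Ki came from one-site fits. Mean ± SEM, ≥3 experiments in duplicate.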

Structure (SMILES) | Ratio Ki
CC1(C)C(C(=O)c2cn(CCN3CCOC3=O)c3ccccc23)C1(C)C | 1940
CC1(C)C(C(=O)c2cn(CCCCO)c3ccccc23)C1(C)C | > 2500
CC1(C)C(C(=O)c2cn(CCc3ccncc3)c3ccccc23)C1(C)C | 71
CSCCCCn1cc(C(=O)C2C(C)(C)C2(C)C)c2ccccc21 | 98
CCCn1cc(C(=O)C2C(C)(C)C2(C)C)c2ccccc21 | 467
CC1(C)C(C(=O)c2cn(Cc3cccnc3)c3ccccc23)C1(C)C | 68
CC1(C)C(C(=O)c2cn(CCc3cccs3)c3ccccc23)C1(C)C | 250
CN(C)CCn1cc(C(=O)C2C(C)(C)C2(C)C)c2ccccc21 | > 5260
CC1(C)C(C(=O)c2cn(CCN3CCCCCC3)c3ccccc23)C1(C)C | 30
COC(=O)CCn1cc(C(=O)C2C(C)(C)C2(C)C)c2ccccc21 | 631
CC1(C)C(C(=O)c2cn(CCc3ccccn3)c3ccccc23)C1(C)C | 28
CC1(C)C(C(=O)c2cn(CCc3nsc(Cl)n3)c3ccccc23)C1(C)C | 506
CC1(C)C(C(=O)c2cn(CCN3CCCC3)c3ccccc23)C1(C)C | > 1720

What follows are compounds tested against T1, Cannabinoid receptor 2 (assay: Agonist activity at human recombinant CB2 receptor expressed in HEK293 cells coexpressing Galphaq/o5 assessed as calcium mobilization by FLIPR assay). Conditions: not given.
Format: functional, cell-based
In short: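 HEK cells stably coexpressing human CB2 and chimeric Gαq/o5 were seeded at 75 000 cells/well the day before and loaded with no-wash calcium dye. Mean ± SEM, ≥3 experiments in duplicate.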

Structure (SMILES) | EC50
CC1(C)C(C(=O)c2cn(CCN3CCOC3=O)c3ccccc23)C1(C)C | 2 nM
CC1(C)C(C(=O)c2cn(CCCCO)c3ccccc23)C1(C)C | 8 nM
CC1(C)C(C(=O)c2cn(CCN3CCOCC3)c3ccccc23)C1(C)C | 16 nM
CC1(C)C(C(=O)c2cn(CCc3ccncc3)c3ccccc23)C1(C)C | 162 nM
CSCCCCn1cc(C(=O)C2C(C)(C)C2(C)C)c2ccccc21 | 22 nM
CCCn1cc(C(=O)C2C(C)(C)C2(C)C)c2ccccc21 | 36 nM
CC1(C)C(C(=O)c2cn(Cc3cccnc3)c3ccccc23)C1(C)C | 75 nM
CC1(C)C(C(=O)c2cn(CCc3cccs3)c3ccccc23)C1(C)C | 96 nM
CN(C)CCn1cc(C(=O)C2C(C)(C)C2(C)C)c2ccccc21 | 35 nM
CC1(C)C(C(=O)c2cn(CCN3CCCCCC3)c3ccccc23)C1(C)C | 1020 nM
COC(=O)CCn1cc(C(=O)C2C(C)(C)C2(C)C)c2ccccc21 | 17 nM
CC1(C)C(C(=O)c2cn(CCc3ccccn3)c3ccccc23)C1(C)C | 542 nM
CC1(C)C(C(=O)c2cn(CCc3nsc(Cl)n3)c3ccccc23)C1(C)C | 109 nM
CC1(C)C(C(=O)c2cn(CCN3CCCC3)c3ccccc23)C1(C)C | 70 nM

These compounds were tested against T1, Cannabinoid receptor 2 (assay: Agonist activity at human recombinant CB2 receptor expressed in HEK293 cells coexpressing Galphaq/o5 assessed as calcium mobilization by FLIPR assay relative to CP-55940). Conditions: not given.
Format: functional, cell-based
In short: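 HEK cells stably coexpressing human CB2 and chimeric Gαq/o5 were seeded at 75 000 cells/well the day before and loaded with no-wash calcium dye. […] Mean ± SEM, ≥3 experiments in duplicate.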

Structure (SMILES) | Activity
CC1(C)C(C(=O)c2cn(CCN3CCOC3=O)c3ccccc23)C1(C)C | 81%
CC1(C)C(C(=O)c2cn(CCCCO)c3ccccc23)C1(C)C | 105%
CC1(C)C(C(=O)c2cn(CCc3ccncc3)c3ccccc23)C1(C)C | 100%
CSCCCCn1cc(C(=O)C2C(C)(C)C2(C)C)c2ccccc21 | 74%
CCCn1cc(C(=O)C2C(C)(C)C2(C)C)c2ccccc21 | 114%
CC1(C)C(C(=O)c2cn(Cc3cccnc3)c3ccccc23)C1(C)C | 103%
CC1(C)C(C(=O)c2cn(CCc3cccs3)c3ccccc23)C1(C)C | 86%
CN(C)CCn1cc(C(=O)C2C(C)(C)C2(C)C)c2ccccc21 | 105%
CC1(C)C(C(=O)c2cn(CCN3CCCCCC3)c3ccccc23)C1(C)C | 49%
COC(=O)CCn1cc(C(=O)C2C(C)(C)C2(C)C)c2ccccc21 | 109%
CC1(C)C(C(=O)c2cn(CCc3ccccn3)c3ccccc23)C1(C)C | 59%
CC1(C)C(C(=O)c2cn(CCc3nsc(Cl)n3)c3ccccc23)C1(C)C | 97%
CC1(C)C(C(=O)c2cn(CCN3CCCC3)c3ccccc23)C1(C)C | 84%

What follows are compounds tested against T2, Cannabinoid receptor 1 (assay: Agonist activity at human recombinant CB1 receptor expressed in CHO cells assessed as inhibition of forskolin-induced cAMP production). Conditions: not given.
Format: functional, cell-based

Structure (SMILES) | EC50
CC1(C)C(C(=O)c2cn(CCN3CCOC3=O)c3ccccc23)C1(C)C | 3590 nM
CC1(C)C(C(=O)c2cn(CCCCO)c3ccccc23)C1(C)C | 1880 nM

Each compound was assayed against T1, Cannabinoid receptor 2 (assay: Agonist activity at human recombinant CB2 receptor expressed in HEK293 cells assessed as inhibition of forskolin-induced cAMP production). Conditions: not given.
Format: functional, cell-based

Structure (SMILES) | EC50
CC1(C)C(C(=O)c2cn(CC3CCOCC3)c3ccccc23)C1(C)C | 2.7 nM
CC1(C)C(C(=O)c2cn(CCN3CCOC3=O)c3ccccc23)C1(C)C | 0.97 nM
CC1(C)C(C(=O)c2cn(CCCCO)c3ccccc23)C1(C)C | 2.1 nM
CC1(C)C(C(=O)c2cn(CCN3CCOCC3)c3ccccc23)C1(C)C | 0.52 nM

What follows are compounds tested against T1, Cannabinoid receptor 2 (assay: Agonist activity at human recombinant CB2 receptor expressed in HEK293 cells assessed as inhibition of forskolin-induced cAMP production relative to CP-55940). Conditions: not given.
Format: functional, cell-based
Parameters: scale not given: the % may be the effect or the level left
In short: (§1)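 Cyclase assay on cell suspensions (HitHunter cAMP kit): varying test ligand concentrations or CP-55,940 positive control incubated 20 min at 37 °C with a fixed forskolin concentration (lower for rat CB2 than for human CB2 and rat CB1) in D-PBS with 0.01% BSA. Lysis buffer was then added and luminescence read. Response is given as percent of the CP-55,940 response.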

Structure (SMILES) | Activity
CC1(C)C(C(=O)c2cn(CC3CCOCC3)c3ccccc23)C1(C)C | 103%
CC1(C)C(C(=O)c2cn(CCN3CCOC3=O)c3ccccc23)C1(C)C | 114%
CC1(C)C(C(=O)c2cn(CCCCO)c3ccccc23)C1(C)C | 100%
CC1(C)C(C(=O)c2cn(CCN3CCOCC3)c3ccccc23)C1(C)C | 78%

The compounds below were run against Cannabinoid receptor 1 (Rattus norvegicus, UniProt P20272) (assay: Agonist activity at rat CB1 receptor assessed as inhibition of forskolin-induced cAMP production by cell based assay). Conditions: not given.
Sequence of Cannabinoid receptor 1 (Rattus norvegicus, UniProt P20272) (P20272 whole entry): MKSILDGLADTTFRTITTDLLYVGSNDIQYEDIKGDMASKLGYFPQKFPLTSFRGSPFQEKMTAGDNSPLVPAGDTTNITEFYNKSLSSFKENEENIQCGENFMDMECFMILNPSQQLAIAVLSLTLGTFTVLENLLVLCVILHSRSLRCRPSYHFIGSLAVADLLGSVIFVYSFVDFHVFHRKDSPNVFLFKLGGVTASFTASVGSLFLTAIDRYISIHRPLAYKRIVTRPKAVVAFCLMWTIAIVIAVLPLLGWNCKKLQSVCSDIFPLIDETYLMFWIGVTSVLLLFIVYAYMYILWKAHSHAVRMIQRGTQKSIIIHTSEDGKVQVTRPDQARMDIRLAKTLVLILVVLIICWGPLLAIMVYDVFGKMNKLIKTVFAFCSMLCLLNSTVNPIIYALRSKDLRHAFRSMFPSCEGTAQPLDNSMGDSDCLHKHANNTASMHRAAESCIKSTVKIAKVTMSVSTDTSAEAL
Format: functional

Structure (SMILES) | EC50
CC1(C)C(C(=O)c2cn(CCCCO)c3ccccc23)C1(C)C | 2080 nM
CC1(C)C(C(=O)c2cn(CCN3CCOCC3)c3ccccc23)C1(C)C | 248 nM

Each compound was assayed against Cannabinoid receptor 1 (Rattus norvegicus) (UniProt P20272) (assay: Agonist activity at rat CB1 receptor assessed as inhibition of forskolin-induced cAMP production by cell based assay relative to CP-55940). Conditions: not given.
Sequence of Cannabinoid receptor 1 (Rattus norvegicus) (P20272 whole entry): as above
Format: functional
Parameters: scale not given: the % may be the effect or the level left
In short: as §1

Structure (SMILES) | Activity
CC1(C)C(C(=O)c2cn(CC3CCOCC3)c3ccccc23)C1(C)C | 91%
Cc1c(C(=O)c2cccc3ccccc23)c2cccc3c2n1[C@H](CN1CCOCC1)CO3 | 108%
CC1(C)C(C(=O)c2cn(CCCCO)c3ccccc23)C1(C)C | 113%
CC1(C)C(C(=O)c2cn(CCN3CCOCC3)c3ccccc23)C1(C)C | 97%

These compounds were tested against T3, Cannabinoid receptor 2 (Rattus norvegicus, UniProt Q9QZN9) (assay: Agonist activity at rat CB2 receptor assessed as inhibition of forskolin-induced cAMP production by cell based assay). Conditions: not given.
T3 sequence (Q9QZN9 whole entry): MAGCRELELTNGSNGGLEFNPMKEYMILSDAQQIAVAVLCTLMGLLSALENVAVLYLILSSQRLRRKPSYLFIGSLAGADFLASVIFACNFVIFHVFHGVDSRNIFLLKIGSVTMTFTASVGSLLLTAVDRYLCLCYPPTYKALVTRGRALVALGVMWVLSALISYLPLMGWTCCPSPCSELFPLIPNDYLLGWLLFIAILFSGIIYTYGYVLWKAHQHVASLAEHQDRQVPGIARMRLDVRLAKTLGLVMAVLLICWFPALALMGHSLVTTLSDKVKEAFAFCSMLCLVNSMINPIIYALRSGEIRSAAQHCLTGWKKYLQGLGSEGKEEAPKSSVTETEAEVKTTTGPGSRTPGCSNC
Format: functional

Structure (SMILES) | EC50
CC1(C)C(C(=O)c2cn(CC3CCOCC3)c3ccccc23)C1(C)C | 0.17 nM
CC1(C)C(C(=O)c2cn(CCN3CCOC3=O)c3ccccc23)C1(C)C | 0.07 nM
CC1(C)C(C(=O)c2cn(CCCCO)c3ccccc23)C1(C)C | 4.4 nM
CC1(C)C(C(=O)c2cn(CCN3CCOCC3)c3ccccc23)C1(C)C | 1.6 nM

These compounds were tested against T4, Cannabinoid receptor 2 (Rattus norvegicus) (UniProt Q9QZN9) (assay: Agonist activity at rat CB2 receptor assessed as inhibition of forskolin-induced cAMP production by cell based assay relative to CP-55940). Conditions: not given.
T4 sequence (whole entry): T3 sequence (Q9QZN9 whole entry)
Format: functional
Parameters: concentration or dose not given beside the values
In short: as §1

Structure (SMILES) | Activity
CC1(C)C(C(=O)c2cn(CC3CCOCC3)c3ccccc23)C1(C)C | 93%
CC1(C)C(C(=O)c2cn(CCN3CCOC3=O)c3ccccc23)C1(C)C | 99%
Cc1c(C(=O)c2cccc3ccccc23)c2cccc3c2n1[C@H](CN1CCOCC1)CO3 | 46%
CC1(C)C(C(=O)c2cn(CCCCO)c3ccccc23)C1(C)C | 104%
CC1(C)C(C(=O)c2cn(CCN3CCOCC3)c3ccccc23)C1(C)C | 70%

From ChEMBL document CHEMBL1156767, “Indol-3-ylcycloalkyl ketones: effects of N1 substituted indole side chain variations on CB(2) cannabinoid receptor activity” (J Med Chem, 2010)
